The source of these data is ChEMBL document CHEMBL4257503, “N-Acetyl-3-aminopyrazoles block the non-canonical NF-kB cascade by selectively inhibiting NIK” (Medchemcomm, 2018).

Assay [1] has as its target T1, Inhibitor of nuclear factor kappa-B kinase subunit alpha (Homo sapiens, UniProt O15111).
T1 sequence (O15111 whole entry): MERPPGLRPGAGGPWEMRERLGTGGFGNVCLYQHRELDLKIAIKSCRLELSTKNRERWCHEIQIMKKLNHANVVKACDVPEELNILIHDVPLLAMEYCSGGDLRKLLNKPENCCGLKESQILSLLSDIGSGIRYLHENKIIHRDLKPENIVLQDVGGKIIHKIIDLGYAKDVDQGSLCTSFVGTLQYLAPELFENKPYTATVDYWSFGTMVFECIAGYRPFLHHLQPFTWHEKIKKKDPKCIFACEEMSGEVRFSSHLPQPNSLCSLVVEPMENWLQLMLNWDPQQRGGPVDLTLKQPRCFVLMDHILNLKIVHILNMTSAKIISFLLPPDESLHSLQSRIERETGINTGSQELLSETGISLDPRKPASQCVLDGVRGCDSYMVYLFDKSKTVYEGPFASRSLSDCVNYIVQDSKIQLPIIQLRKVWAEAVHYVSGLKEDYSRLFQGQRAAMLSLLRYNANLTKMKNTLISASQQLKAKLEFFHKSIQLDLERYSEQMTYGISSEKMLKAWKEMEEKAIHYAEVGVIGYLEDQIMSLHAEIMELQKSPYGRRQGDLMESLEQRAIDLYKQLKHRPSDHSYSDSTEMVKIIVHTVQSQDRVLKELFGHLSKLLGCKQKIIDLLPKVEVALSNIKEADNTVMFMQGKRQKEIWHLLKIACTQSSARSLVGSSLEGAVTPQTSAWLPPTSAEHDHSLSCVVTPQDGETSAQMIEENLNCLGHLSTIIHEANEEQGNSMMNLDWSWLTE
Put plainly: Inhibition of recombinant full length human His-tagged IKKalpha expressed in baculovirus expression system using ERLLDDRHDSGLDSMKDEE peptide as substrate measured after 60 mins by ADP-Glo kinase assay. The method, boiled down: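 Recombinant human IKKα, peptide substrate 100 µM, enzyme 8 ng/µL, ATP 1 µM in Tris-HCl pH 7.5 buffer with MgCl2, MnCl2, DTT, Na3VO4, BSA; 25°C, 60 min; ADP-Glo luminescence. Ten concentrations 0.005–100 µM; IC50 by nonlinear regression; means ± SD of three independent experiments.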
Background: ADP-Glo turns the ADP formed in a reaction into a luminescent signal.

The target in assay [2] is Mitogen-activated protein kinase kinase kinase 14 (Homo sapiens, UniProt Q99558). Put plainly: Inhibition of recombinant human full-length N-terminal GST-fused/His6-tagged NIK (M1 to P947 residues) expressed in Sf9 insect cells using AKDVDQGSLCTSFVGTLQY peptide as substrate measured after 60 mins by ADP-Glo kinase assay.
Chain of Mitogen-activated protein kinase kinase kinase 14 (Q99558 whole entry, the tested form may be a part): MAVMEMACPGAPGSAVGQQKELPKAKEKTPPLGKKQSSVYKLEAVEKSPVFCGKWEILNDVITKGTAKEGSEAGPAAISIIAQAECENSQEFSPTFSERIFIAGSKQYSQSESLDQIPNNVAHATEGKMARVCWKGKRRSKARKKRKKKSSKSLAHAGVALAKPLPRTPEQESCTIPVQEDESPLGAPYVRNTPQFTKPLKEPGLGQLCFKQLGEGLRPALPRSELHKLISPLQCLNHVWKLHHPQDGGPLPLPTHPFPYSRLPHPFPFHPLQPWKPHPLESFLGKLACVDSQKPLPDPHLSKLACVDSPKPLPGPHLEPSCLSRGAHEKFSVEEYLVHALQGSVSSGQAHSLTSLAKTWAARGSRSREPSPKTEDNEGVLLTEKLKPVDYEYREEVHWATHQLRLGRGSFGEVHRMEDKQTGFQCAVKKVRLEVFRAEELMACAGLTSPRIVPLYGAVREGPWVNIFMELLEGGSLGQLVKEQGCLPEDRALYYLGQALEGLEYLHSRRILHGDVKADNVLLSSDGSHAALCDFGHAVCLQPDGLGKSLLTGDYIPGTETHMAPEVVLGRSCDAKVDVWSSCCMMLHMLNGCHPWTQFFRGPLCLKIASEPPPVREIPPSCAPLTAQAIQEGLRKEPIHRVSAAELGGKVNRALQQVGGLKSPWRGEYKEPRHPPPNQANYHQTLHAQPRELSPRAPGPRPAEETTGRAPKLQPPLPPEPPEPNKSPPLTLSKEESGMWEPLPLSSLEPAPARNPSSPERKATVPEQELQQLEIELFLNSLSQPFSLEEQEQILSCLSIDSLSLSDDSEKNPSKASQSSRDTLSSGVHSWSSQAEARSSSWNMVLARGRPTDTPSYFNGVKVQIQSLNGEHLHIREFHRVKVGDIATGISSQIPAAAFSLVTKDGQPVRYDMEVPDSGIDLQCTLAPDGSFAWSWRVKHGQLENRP
Assay [3] concerns the target T2, Inhibitor of nuclear factor kappa-B kinase subunit epsilon (Homo sapiens, UniProt Q14164).
T2 sequence (Q14164 whole entry): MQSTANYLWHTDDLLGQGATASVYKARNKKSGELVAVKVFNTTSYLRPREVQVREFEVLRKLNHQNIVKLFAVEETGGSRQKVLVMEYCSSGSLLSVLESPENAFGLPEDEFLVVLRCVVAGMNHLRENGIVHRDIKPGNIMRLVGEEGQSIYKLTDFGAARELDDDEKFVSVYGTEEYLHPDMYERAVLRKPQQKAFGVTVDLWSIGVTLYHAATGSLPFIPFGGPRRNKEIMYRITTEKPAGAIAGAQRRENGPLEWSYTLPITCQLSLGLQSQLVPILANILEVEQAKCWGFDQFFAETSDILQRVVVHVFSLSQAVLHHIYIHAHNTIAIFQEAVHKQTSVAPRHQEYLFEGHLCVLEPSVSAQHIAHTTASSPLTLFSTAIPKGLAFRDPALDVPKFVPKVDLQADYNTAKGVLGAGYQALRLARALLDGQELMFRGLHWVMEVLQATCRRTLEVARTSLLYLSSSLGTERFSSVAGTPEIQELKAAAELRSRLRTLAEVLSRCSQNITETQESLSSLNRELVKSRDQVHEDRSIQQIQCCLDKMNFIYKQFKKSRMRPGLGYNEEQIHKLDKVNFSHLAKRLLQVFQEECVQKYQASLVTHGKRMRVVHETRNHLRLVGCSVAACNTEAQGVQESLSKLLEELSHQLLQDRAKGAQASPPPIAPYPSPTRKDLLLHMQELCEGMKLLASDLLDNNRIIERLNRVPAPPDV
Put plainly: Inhibition of recombinant human full-length N-terminal GST-fused/His6-tagged IKKepsilon (M1 to V716 residues) expressed in Sf9 insect cells using ERLLDDRHDSGLDSMKDEE peptide as substrate measured after 60 mins by ADP-Glo kinase assay.

Assay [4] has as its target T3, Inhibitor of nuclear factor kappa-B kinase subunit beta (Homo sapiens, UniProt O14920).
T3 sequence (O14920 whole entry): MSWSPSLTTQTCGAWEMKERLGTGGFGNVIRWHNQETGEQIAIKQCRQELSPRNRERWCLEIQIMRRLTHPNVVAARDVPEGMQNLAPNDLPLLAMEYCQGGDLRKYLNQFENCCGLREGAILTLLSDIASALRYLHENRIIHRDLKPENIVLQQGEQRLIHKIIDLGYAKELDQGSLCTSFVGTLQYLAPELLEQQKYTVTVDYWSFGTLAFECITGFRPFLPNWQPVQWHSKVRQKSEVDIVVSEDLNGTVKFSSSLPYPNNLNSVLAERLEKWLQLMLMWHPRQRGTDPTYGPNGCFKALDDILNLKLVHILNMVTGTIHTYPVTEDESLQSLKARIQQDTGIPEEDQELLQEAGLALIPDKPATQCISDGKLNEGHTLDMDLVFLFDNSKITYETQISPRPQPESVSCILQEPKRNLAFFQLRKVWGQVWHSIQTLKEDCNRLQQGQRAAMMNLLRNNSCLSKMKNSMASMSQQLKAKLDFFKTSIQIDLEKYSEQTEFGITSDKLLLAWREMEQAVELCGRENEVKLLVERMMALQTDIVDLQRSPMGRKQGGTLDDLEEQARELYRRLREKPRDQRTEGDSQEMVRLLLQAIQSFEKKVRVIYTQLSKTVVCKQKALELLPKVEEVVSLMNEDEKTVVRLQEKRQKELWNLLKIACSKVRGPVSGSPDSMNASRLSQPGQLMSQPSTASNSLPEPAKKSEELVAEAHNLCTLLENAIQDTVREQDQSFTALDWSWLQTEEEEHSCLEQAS
Put plainly: Inhibition of recombinant human full-length N-terminal GST-fused/His6-tagged IKKbeta (M1 to S756 residues) expressed in Sf9 insect cells using ERLLDDRHDSGLDSMKDEE peptide as substrate measured after 60 mins by ADP-Glo kinase assay.

One may read the IC50 as the concentration needed to halve the response being measured. For `Cc1[nH]nc(N)c1-c1ccc(Cl)c(Cl)c1`, the IC50 was more than 100 µM in assay [1], more than 100 µM in assay [2], more than 100 µM in assay [3] and 50.9 µM in assay [4].

For the compound `CCCC(=O)n1nc(C)c(-c2ccc(Cl)c(Cl)c2)c1N`, the IC50 in assay [1], in assay [2], in assay [3] and in assay [4] was more than 100 µM throughout.

Consider `Cc1[nH]nc(N)c1-c1ccc2c(c1)OCO2`, for which the IC50 in assay [1], in assay [2], in assay [3] and in assay [4] was more than 100 µM throughout.

With `Cc1nn(C(=O)c2ccncc2)c(N)c1-c1ccc(Cl)c(Cl)c1`, the IC50 in assay [1] was more than 100 µM; in assay [2], 58.2 µM; in assay [3], more than 100 µM; in assay [4], more than 100 µM.

As to `Cc1[nH]nc(N)c1-c1cccc(C(F)(F)F)c1`, the concentration for half-maximal inhibition (IC50) is more than 100 µM in assay [1], more than 100 µM in assay [2], more than 100 µM in assay [3] and 22.4 µM in assay [4].

For the compound `Cc1[nH]nc(N)c1-c1ccc(OCc2ccccc2)cc1`, the IC50 in assay [1] is more than 100 µM; in assay [2], more than 100 µM; in assay [3] it was 15.4 µM; in assay [4], more than 100 µM.

Regarding `Cc1[nH]nc(N)c1-c1cc(C(F)(F)F)cc(C(F)(F)F)c1`, the IC50 in assay [1] is more than 100 µM; in assay [2], more than 100 µM; in assay [3], more than 100 µM; in assay [4], 22.9 µM.

In the case of `CCNC(=O)n1nc(C)c(-c2ccc(Cl)c(Cl)c2)c1N`, the IC50 in assay [1], in assay [2], in assay [3] and in assay [4] was more than 100 µM in each case.

As to `CC(=O)n1nc(N)c(Br)c1C`, the IC50 in assay [1] was more than 100 µM; in assay [2] it was 12.5 µM; in assay [3] it was more than 100 µM; in assay [4], 47.7 µM.

`CC(=O)n1nc(C)c(-c2cccc(C(F)(F)F)c2)c1N`: the IC50 in assay [1], in assay [2], in assay [3] and in assay [4] was more than 100 µM each time.

Turning to `Cc1[nH]nc(N)c1-c1ccc2ccccc2c1`, the IC50 in assay [1] was more than 100 µM; in assay [2] it was more than 100 µM; in assay [3], more than 100 µM; in assay [4], 42.8 µM.

On to `Cc1[nH]nc(N)c1-c1cccc(Cl)c1`, for which the IC50 is more than 100 µM in assay [1], more than 100 µM in assay [2], 93.4 µM in assay [3] and more than 100 µM in assay [4].

For the compound `Cc1cccc(-c2c(N)n[nH]c2C)c1`, the IC50 in assay [1], in assay [2], in assay [3] and in assay [4] was more than 100 µM throughout.

Take `CC(=O)n1nc(C)c(-c2ccc(Cl)cc2)c1N`: the IC50 in assay [1], in assay [2], in assay [3] and in assay [4] was more than 100 µM in each case.

On to `Cc1c(N)n[nH]c1-c1ccc(Cl)c(Cl)c1`, for which the 50% inhibitory concentration (IC50) in assay [1] is more than 100 µM; in assay [2], more than 100 µM; in assay [3], more than 100 µM; in assay [4] it was 75.7 µM.

For `Cc1ccc(-c2c(N)n[nH]c2C)cc1C`, the half-inhibitory concentration (IC50) in assay [1], in assay [2], in assay [3] and in assay [4] was more than 100 µM in each case.

Take `Cc1c(-c2ccc(Cl)c(Cl)c2)c(N)nn1C`: the IC50 in assay [1], in assay [2], in assay [3] and in assay [4] was more than 100 µM each time.

Turning to `Cc1nn(C(=O)c2cccnc2)c(N)c1-c1ccc(Cl)c(Cl)c1`, the IC50 in assay [1], in assay [2], in assay [3] and in assay [4] was more than 100 µM throughout.

`Cc1ccc(-c2c(N)n[nH]c2C)cc1`: the IC50 in assay [1], in assay [2], in assay [3] and in assay [4] was more than 100 µM throughout.

Consider `Cc1[nH]nc(N)c1-c1cccc(Br)c1`, for which the half-inhibitory concentration (IC50) is more than 100 µM in assay [1], more than 100 µM in assay [2], more than 100 µM in assay [3] and 88 µM in assay [4].

On to `Cc1[nH]nc(NC(=O)c2ccccn2)c1-c1ccc(Cl)c(Cl)c1`, for which the IC50 in assay [1], in assay [2], in assay [3] and in assay [4] was more than 100 µM each time.

In the case of `Cc1nn(C)c(N)c1-c1ccc(Cl)c(Cl)c1`, the 50% inhibitory concentration (IC50) in assay [1], in assay [2], in assay [3] and in assay [4] was more than 100 µM throughout.

With `CC(=O)n1nc(C)c(-c2ccc(C)c(C)c2)c1N`, the IC50 in assay [1] was more than 100 µM; in assay [2], 39.6 µM; in assay [3], more than 100 µM; in assay [4], more than 100 µM.

As to `Cc1[nH]nc(NC(=O)C(F)(F)F)c1-c1ccc(Cl)c(Cl)c1`, the IC50 in assay [1] was 34.9 µM; in assay [2] it was more than 100 µM; in assay [3], more than 100 µM; in assay [4], more than 100 µM.

For the compound `CCc1nn(C(C)=O)c(N)c1-c1ccc(Cl)c(Cl)c1`, the IC50 in assay [1], in assay [2], in assay [3] and in assay [4] was more than 100 µM throughout.

Turning to `CC(=O)n1nc(C)c(Br)c1N`, the IC50 in assay [1] is more than 100 µM; in assay [2], more than 100 µM; in assay [3], 22.9 µM; in assay [4], 13.6 µM.

Regarding `Cc1c(-c2ccc(Cl)c(Cl)c2)c(N)nn1C(=O)C1CCC1`, the IC50 in assay [1], in assay [2], in assay [3] and in assay [4] was more than 100 µM throughout.

Take `Cc1nn(C(=O)C2CCCC2)c(N)c1-c1ccc(Cl)c(Cl)c1`: the IC50 in assay [1] was more than 100 µM; in assay [2] it was 41 µM; in assay [3], more than 100 µM; in assay [4] it was more than 100 µM.

Turning to `Cc1[nH]nc(N)c1-c1cccc(OC(F)(F)F)c1`, the IC50 in assay [1], in assay [2], in assay [3] and in assay [4] was more than 100 µM in each case.
